Reference: ChEMBL document CHEMBL3272081, “Oxytocin analogues with combined high smooth muscle and negligible antidiuretic activities. Investigation of position 7 in neurohypophyseal hormones” (J Med Chem, 1976)
Calls of active or inactive are those of the source. The calls are words filed in the database; no cut-off is given here. Bridge positions count the residues as written; N and C are the ends. Square brackets hold non-standard residues; d marks the D form. Peptide text beside a SMILES is read from it. Mpa = O=C(O)CCS

Experiments:
Oryctolagus cuniculus = organism: Oryctolagus cuniculus; assay: Induction of oxytocic activity in rabbit assessed as milk ejection; assay type: functional
Rattus norvegicus [1] = organism: Rattus norvegicus; assay: Pressor activity in rat; assay type: functional
Outline: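 Anesthetized male rats, per the U.S. Pharmacopeia. Potency is estimated by matches, with the USP posterior pituitary standard always injected before the analogue. Before each analogue dose, several standard doses are confirmed to give reproducible, unattenuated responses. Reported as USP U/mg ± SEM, five animals.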

Rattus norvegicus [2] = organism: Rattus norvegicus; assay: Antidiuretic activity in rat; assay type: functional, Urine
Outline: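 Anesthetized male rats, Jeffers et al. method as modified by Sawyer. Specific activity is obtained against the USP standard using a Schild four-point design or matches. Reported as USP U/mg ± SEM, five animals per determination.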

[3] = biological target: T1, Oxytocin receptor (Rattus norvegicus) (UniProt P70536); assay: Activity at rat oxytocin receptor in rat uterus assessed as uterotonic activity; assay type: tissue-based
T1 sequence (whole entry): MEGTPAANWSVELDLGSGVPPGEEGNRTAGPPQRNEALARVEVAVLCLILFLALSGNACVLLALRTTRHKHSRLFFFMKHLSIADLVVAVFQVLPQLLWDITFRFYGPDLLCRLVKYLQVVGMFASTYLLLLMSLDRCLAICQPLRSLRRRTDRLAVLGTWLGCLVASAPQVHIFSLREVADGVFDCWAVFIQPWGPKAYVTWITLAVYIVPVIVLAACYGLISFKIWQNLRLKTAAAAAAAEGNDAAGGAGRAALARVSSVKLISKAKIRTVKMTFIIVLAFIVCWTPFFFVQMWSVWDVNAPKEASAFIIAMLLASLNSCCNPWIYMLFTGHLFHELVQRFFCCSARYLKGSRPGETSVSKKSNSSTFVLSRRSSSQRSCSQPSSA
Outline: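 Isolated uterine horns from virgin rats in natural estrus, Holton method as modified by Munsick, bathed in Mg²⁺-free van Dyke–Hastings solution. Specific activity is derived against the USP standard by a Schild four-point design or by matches. Expressed as USP U/mg ± SEM, with at least three animals per determination.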

Gallus gallus = assay: Induction of vasodepressor activity in conscious chicken; assay type: functional
[4] = biological target: T2, Oxytocin receptor (Homo sapiens) (UniProt P30559); assay: Activity at oxytocin receptor (unknown origin) assessed as oxytocic activity
T2 sequence (whole entry): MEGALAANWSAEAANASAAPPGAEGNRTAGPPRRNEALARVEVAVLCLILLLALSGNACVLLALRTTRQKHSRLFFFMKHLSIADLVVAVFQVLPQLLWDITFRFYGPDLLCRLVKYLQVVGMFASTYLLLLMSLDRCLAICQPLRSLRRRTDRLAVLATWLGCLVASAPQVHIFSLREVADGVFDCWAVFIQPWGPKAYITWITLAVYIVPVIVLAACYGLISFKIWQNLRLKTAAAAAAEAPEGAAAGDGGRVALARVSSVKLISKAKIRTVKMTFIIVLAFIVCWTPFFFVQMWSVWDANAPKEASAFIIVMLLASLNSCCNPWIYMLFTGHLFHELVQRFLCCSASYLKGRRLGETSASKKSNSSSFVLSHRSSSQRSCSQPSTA

Rattus norvegicus [5] = assay: Induction of vasodepressor activity in anesthetized male rat at 0.5 mg
[6] = Drug metabolism in rat uterine homogenate assessed as compound inactivation after 60 mins; assay type: ADME, tissue-based, Uterus; conditions: read-out: Drug metabolism
[7] = Drug metabolism in rat uterine homogenate assessed as compound inactivation after 30 mins; assay type: ADME, tissue-based, Uterus; conditions: read-out: Drug metabolism
Rattus norvegicus [8] = organism: Rattus norvegicus; assay: Pressor activity in rat after 45 mins; assay type: functional, organism-based

Row | Compound | Activity (Oryctolagus cuniculus) | Activity (Rattus norvegicus [1]) | Activity (Rattus norvegicus [2]) | Activity [3] | Activity (Gallus gallus) | Activity [4] | Activity (Rattus norvegicus [5]) | metabolised at 1 h [6] | metabolised at 0.5 h [7] | Activity (Rattus norvegicus [8])
1 | CC[C@H](C)[C@@H]1NC(=O)[C@H](Cc2ccc(O)cc2)NC(=O)CCSSC[C@@H](C(=O)N2CCC[C@H]2C(=O)N[C@@H](CC(C)C)C(=O)NCC(N)=O)NC(=O)[C@H](CC(N)=O)NC(=O)[C@H](CCC(N)=O)NC1=O | 541 USP-U/mg | 1.44 USP-U/mg | 19 USP-U/mg | 803 USP-U/mg | 975 USP-U/mg |  |  |  |  | 
2 | CC[C@H](C)[C@@H]1NC(=O)[C@H](Cc2ccc(O)cc2)NC(=O)[C@@H](N)CSSC[C@@H](C(=O)N[C@@H](C)C(=O)N[C@@H](CC(C)C)C(=O)NCC(N)=O)NC(=O)[C@H](CC(N)=O)NC(=O)[C@H](CCC(N)=O)NC1=O (H-CYIQNCALG-NH2; disulfide 1-6) |  | 0.4 USP-U/mg | 0.08 USP-U/mg | 22 USP-U/mg | 4.8 USP-U/mg |  |  |  |  | 
3 | CC[C@H](C)[C@@H]1NC(=O)[C@H](Cc2ccc(O)cc2)NC(=O)[C@@H](N)CSSC[C@@H](C(=O)NCC(=O)N[C@@H](CC(C)C)C(=O)NCC(N)=O)NC(=O)[C@H](CC(N)=O)NC(=O)[C@H](CCC(N)=O)NC1=O (H-CYIQNCGLG-NH2; disulfide 1-6) | 224 USP-U/mg | 0.3 USP-U/mg | <=0.01 USP-U/mg | 65 USP-U/mg | 5.3 USP-U/mg | 68 U/mg | 25 mmHg |  |  | 
4 | CC[C@H](C)[C@@H]1NC(=O)[C@H](Cc2ccc(O)cc2)NC(=O)CCSSC[C@@H](C(=O)N[C@@H](C)C(=O)N[C@@H](CC(C)C)C(=O)NCC(N)=O)NC(=O)[C@H](CC(N)=O)NC(=O)[C@H](CCC(N)=O)NC1=O ([Mpa]YIQNCALG-NH2; disulfide 1-6) |  | 0.5 USP-U/mg | 0.17 USP-U/mg | 123 USP-U/mg | 9.8 USP-U/mg |  |  |  |  | 
5 | CC[C@H](C)[C@@H]1NC(=O)[C@H](Cc2ccc(O)cc2)NC(=O)CCSSC[C@@H](C(=O)NCC(=O)N[C@@H](CC(C)C)C(=O)NCC(N)=O)NC(=O)[C@H](CC(N)=O)NC(=O)[C@H](CCC(N)=O)NC1=O ([Mpa]YIQNCGLG-NH2; disulfide 1-6) |  | 0.5 USP-U/mg | 0.062 USP-U/mg | 355 USP-U/mg | 17 USP-U/mg |  |  | 30% | 3% | 
6 | CC[C@H](C)[C@@H]1NC(=O)[C@H](Cc2ccc(O)cc2)NC(=O)[C@@H](N)CSSC[C@@H](C(=O)N2CCC[C@H]2C(=O)N[C@@H](CC(C)C)C(=O)NCC(N)=O)NC(=O)[C@H](CC(N)=O)NC(=O)[C@H](CCC(N)=O)NC1=O [OXYTOCIN] | 440 USP-U/mg | 3.1 USP-U/mg | 2.7 USP-U/mg | 546 USP-U/mg | 507 USP-U/mg |  |  |  |  | Active
